ChEMBL document CHEMBL1149910, “2-(6-aryl-3(Z)-hexen-1,5-diynyl)anilines as a new class of potent antitubulin agents” (J Med Chem, 2008)
Active and inactive are the calls of the source. The rule behind the calls is not given here.

Legend:
[1] = tested on: MDA-MB-231; assay: Cell cycle arrest in human MDA-MB-231 cells assessed as accumulation of >4N cells at 9.0 uM after 72 hrs by flow cytometry; format: functional
Summary of the method: (§1)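 MDA-MB-231/ATCC cells were grown in DMEM with 10% fetal bovine serum, […], 1% nonessential amino acids, penicillin and streptomycin at 37 °C in 5% CO₂. They were exposed to 3.6, 9.0, 18, 27 or 36 µM for 24 or 72 h, with colchicine as control. DNA content was then read by flow cytometry, and […] cells were scored.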

[2] = tested on: K562; assay: Cytotoxicity against human K562 cells; format: functional
Summary of the method: (§2)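 Tested in the NCI in vitro antitumor screening protocol across a tumor cell line panel. GI₅₀ is the concentration producing a 50% reduction in cell growth.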

[3] = tested on: MDA-MB-231; assay: Cell cycle arrest in human MDA-MB-231 cells assessed as accumulation of >4N cells at 9.0 uM after 24 hrs by flow cytometry; format: functional; summary of the method: as §1
[4] = Inhibition of bovine tubulin polymerization; set-up: species or system Bos taurus
Summary of the method: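 Purified bovine tubulin incubated at 37 °C in buffer containing 20% glycerol and 1 mM GTP, with test compound at 3.6–36 µM. Polymerization followed kinetically by the increase in fluorescence. Colchicine and paclitaxel served as controls.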

[5] = tested on: SNB-19; assay: Cytotoxicity against human SNB19 cells; format: functional; summary of the method: as §2
[6] = tested on: MDA-MB-231; assay: Cell cycle arrest in human MDA-MB-231 cells assessed as accumulation of >4N cells at 27.0 uM after 72 hrs by flow cytometry; format: functional
[7] = tested on: OVCAR-5; assay: Cytotoxicity against human OVCAR5 cells; format: functional; summary of the method: as §2
[8] = tested on: T47D; assay: Cytotoxicity against human T47D cells; format: functional; summary of the method: as §2
[9] = tested on: SN12C; assay: Cytotoxicity against human SN12C cells; format: functional; summary of the method: as §2
[10] = tested on: MDA-MB-231; assay: Cell cycle arrest in human MDA-MB-231 cells assessed as accumulation at sub-G1 phase at 3.6 uM after 72 hrs by flow cytometry; format: functional
[11] = tested on: SNB-75; assay: Cytotoxicity against human SNB75 cells; format: functional; summary of the method: as §2
[12] = tested on: OVCAR-3; assay: Cytotoxicity against human OVCAR-3 cells; format: functional; summary of the method: as §2
[13] = tested on: PC-3; assay: Cytotoxicity against human PC3 cells; format: functional; summary of the method: as §2
[14] = tested on: NCI/ADR-RES; assay: Cytotoxicity against human NCI/ADR-RES cells; format: functional; summary of the method: as §2
[15] = tested on: SR; assay: Cytotoxicity against human SR cells; format: functional; summary of the method: as §2
[16] = tested on: EKVX; assay: Cytotoxicity against human EKVX cells; format: functional; summary of the method: as §2
[17] = tested on: MDA-MB-231; assay: Cell cycle arrest in human MDA-MB-231 cells assessed as accumulation of >4N cells at 27.0 uM after 24 hrs by flow cytometry; format: functional
[18] = tested on: MDA-MB-231; assay: Cell cycle arrest in human MDA-MB-231 cells assessed as accumulation of >4N cells at 3.6 uM after 72 hrs by flow cytometry; format: functional
[19] = tested on: MDA-MB-435; assay: Cytotoxicity against human MDA-MB-435 cells; format: functional; summary of the method: as §2
[20] = tested on: MDA-MB-231; assay: Cell cycle arrest in human MDA-MB-231 cells assessed as accumulation of 4N cells at 9.0 uM after 24 hrs by flow cytometry; format: functional
[21] = tested on: UACC-62; assay: Cytotoxicity against human UACC62 cells; format: functional
Summary of the method: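 NCI in vitro antitumor screening protocol; GI50 taken as the concentration giving 50% reduction in cell growth.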

[22] = tested on: SF-295; assay: Cytotoxicity against human SF295 cells; format: functional; summary of the method: as §2
[23] = tested on: MDA-MB-231; assay: Effect on microtubule depolymerization in human MDA-MB-231 cells assessed as disorganized microtubule cytoskeleton at 3.6 uM after 2 hrs relative to control; format: functional, cell-based
Summary of the method: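 MDA-MB-231/ATCC cells grown on glass coverslips (1 × 10⁴ cells) for 24 h, then exposed to 3.6, 9, 18, 27 or 36 µM at 37 °C for 2 h. Fixed in 4% paraformaldehyde, permeabilized with Triton X-100, and immunostained for α-tubulin and ninein with DAPI counterstain. Interphase microtubule networks compared with untreated cells by confocal microscopy.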

[24] = tested on: COLO 205; assay: Cytotoxicity against human COLO205 cells; format: functional; summary of the method: as §2
[25] = tested on: MDA-MB-231; assay: Cell cycle arrest in human MDA-MB-231 cells assessed as accumulation of 2N cells at 36.0 uM after 72 hrs by flow cytometry; format: functional
[26] = tested on: MDA-MB-231; assay: Cell cycle arrest in human MDA-MB-231 cells assessed as accumulation of 2N cells at 36.0 uM after 24 hrs by flow cytometry; format: functional
[27] = tested on: MDA-MB-231; assay: Cell cycle arrest in human MDA-MB-231 cells assessed as accumulation of >4N cells at 36.0 uM after 72 hrs by flow cytometry; format: functional
[28] = tested on: MDA-MB-231; assay: Cell cycle arrest in human MDA-MB-231 cells assessed as accumulation of 2N cells at 9.0 uM after 72 hrs by flow cytometry; format: functional
[29] = tested on: MDA-MB-231; assay: Cell cycle arrest in human MDA-MB-231 cells assessed as accumulation of 2N cells at 27.0 uM after 24 hrs by flow cytometry; format: functional
[30] = Cytotoxicity against human […] cells; format: functional; summary of the method: as §2
[31] = tested on: HCT-116; assay: Cytotoxicity against human HCT116 cells; format: functional; summary of the method: as §2
[32] = tested on: CAKI-1; assay: Cytotoxicity against human CAKI1 cells; format: functional; summary of the method: as §2
[33] = tested on: SF-268; assay: Cytotoxicity against human SF268 cells; format: functional; summary of the method: as §2
[34] = tested on: MDA-MB-231; assay: Cell cycle arrest in human MDA-MB-231 cells assessed as accumulation of 4N cells at 3.6 uM after 72 hrs by flow cytometry; format: functional
[35] = tested on: MDA-MB-231; assay: Cell cycle arrest in human MDA-MB-231 cells assessed as accumulation of 4N cells at 36.0 uM after 72 hrs by flow cytometry; format: functional
[36] = tested on: LOX IMVI; assay: Cytotoxicity against human LOXIMVI cells; format: functional; summary of the method: as §2
[37] = read-out: LC50 (the source's name)

With `Nc1ccccc1C#C/C=C\C#Cc1ccccc1C(F)(F)F` as the compound, how does the Activity [1] read?
Its Activity is 18%.

What about the GI50 [2] of the same compound?
Its GI50 is 1 µM.

What about the TGI [2] of the same compound?
The TGI was 0.845 µM.

And the CC50 [2, 37]?
The CC50 was 62.7 µM.

And the Activity [3]?
Its Activity is 34%.

What about the IC50 [4] of the same compound?
Its IC50 is 9 µM.

And the GI50 [5]?
Its GI50 is 11.3 µM.

And the TGI [5]?
The TGI was 39.9 µM.

And the CC50 [5, 37]?
The CC50 was over 100 µM.

And the Activity [6]?
The Activity was 12.8%.

And the GI50 [7]?
The GI50 was 1.35 µM.

And the TGI [7]?
Its TGI is 7.02 µM.

What about the CC50 [7, 37] of the same compound?
Its CC50 is 37.5 µM.

What about the GI50 [8] of the same compound?
The GI50 was 17 µM.

And the TGI [8]?
Its TGI is 49.6 µM.

What about the CC50 [8, 37] of the same compound?
Its CC50 is over 100 µM.

And the GI50 [9]?
Its GI50 is 0.348 µM.

And the TGI [9]?
Its TGI is 6.52 µM.

And the CC50 [9, 37]?
Its CC50 is 30.9 µM.

What about the Activity [10] of the same compound?
The Activity was 47.2%.

And the TGI [11]?
The TGI was 18.8 µM.

What about the GI50 ([11]; read-out: GI50) of the same compound?
Its GI50 is 0.0869 µM.

And the CC50 [11, 37]?
Its CC50 is 100 µM.

And the GI50 ([11]; read-out: pGI50 (converted))?
Its GI50 is 0.0794 µM.

And the GI50 [12]?
The GI50 was 0.631 µM.

What about the GI50 [13] of the same compound?
Its GI50 is 2.35 µM.

What about the TGI [13] of the same compound?
Its TGI is 24.9 µM.

What about the CC50 [13, 37] of the same compound?
Its CC50 is 94.2 µM.

What about the GI50 [14] of the same compound?
The GI50 was 0.249 µM.

What about the TGI [14] of the same compound?
Its TGI is 0.68 µM.

And the CC50 [14, 37]?
The CC50 was 28.5 µM.

And the GI50 [15]?
Its GI50 is 0.247 µM.

What about the TGI [15] of the same compound?
Its TGI is 0.691 µM.

And the CC50 [15, 37]?
Its CC50 is over 100 µM.

And the GI50 [16]?
Its GI50 is 0.358 µM.

And the TGI [16]?
The TGI was 12.4 µM.

And the CC50 [16, 37]?
Its CC50 is 40.4 µM.

What about the Activity [17] of the same compound?
The Activity was 35.3%.

What about the Activity [18] of the same compound?
Its Activity is 10.3%.

What about the GI50 [19] of the same compound?
The GI50 was 0.398 µM.

And the Activity [20]?
The Activity was 33.6%.

And the TGI [21]?
Its TGI is 0.808 µM.

What about the GI50 ([21]; read-out: GI50) of the same compound?
The GI50 was 0.261 µM.

And the CC50 [21, 37]?
Its CC50 is 29 µM.

What about the GI50 ([21]; read-out: pGI50 (converted)) of the same compound?
Its GI50 is 0.251 µM.

What about the GI50 [22] of the same compound?
The GI50 was 0.396 µM.

What about the TGI [22] of the same compound?
The TGI was 2.6 µM.

And the CC50 [22, 37]?
Its CC50 is 26.8 µM.

What about the Activity [23] of the same compound?
The Activity was “Active”.

And the GI50 [24]?
The GI50 was 1.17 µM.

What about the TGI [24] of the same compound?
Its TGI is 13.8 µM.

And the CC50 [24, 37]?
Its CC50 is over 100 µM.

What about the Activity [25] of the same compound?
The Activity was 6.5%.

What about the Activity [26] of the same compound?
Its Activity is 10.4%.

What about the Activity [27] of the same compound?
The Activity was 9.7%.

What about the Activity [28] of the same compound?
The Activity was 6.8%.

And the Activity [29]?
Its Activity is 9.3%.

And the GI50 [30]?
Its GI50 is 0.746 µM.

What about the TGI [30] of the same compound?
Its TGI is over 100 µM.

What about the CC50 [30, 37] of the same compound?
The CC50 was over 100 µM.

And the GI50 [31]?
The GI50 was 0.423 µM.

And the TGI [31]?
The TGI was 12.5 µM.

And the CC50 [31, 37]?
Its CC50 is 47.4 µM.

What about the GI50 [32] of the same compound?
Its GI50 is 0.351 µM.

What about the TGI [32] of the same compound?
Its TGI is 13.2 µM.

What about the CC50 [32, 37] of the same compound?
Its CC50 is 38 µM.

And the GI50 [33]?
The GI50 was 0.65 µM.

And the TGI [33]?
The TGI was 19.7 µM.

And the CC50 [33, 37]?
The CC50 was 64.3 µM.

What about the Activity [34] of the same compound?
Its Activity is 19.2%.

And the Activity [35]?
The Activity was 14.5%.

What about the GI50 [36] of the same compound?
Its GI50 is 0.499 µM.

What about the TGI [36] of the same compound?
The TGI was 10.5 µM.

And the CC50 [36, 37]?
Its CC50 is 46.2 µM.
